Assay results from ChEMBL document CHEMBL4392831, “Discovery of a novel class of potent and selective tetrahydroindazole-based sigma-1 receptor ligands” (Bioorg Med Chem, 2019).
pKi: −log10 of the molar value.

Assays:
[1] = target: T1, Sigma non-opioid intracellular receptor 1 (Homo sapiens, UniProt Q99720); assay: Displacement of [3H]-(+)-pentazocine from sigma1 receptor (unknown origin) expressed in HEK293 cell membranes after 120 mins by microbeta scintillation counting method
Procedure, shortened: (§1)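 Radioligand binding run by an external screening program; sigma-1 tracer [3H]-pentazocine, sigma-2 tracer [3H]-DTG. Each compound first tested at a single 10 μM concentration. Those giving >50% inhibition were then titrated over a dose range to derive pKi.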

[2] = target: Sigma intracellular receptor 2 (Homo sapiens, UniProt Q5BJF2); assay: Displacement of [3H]-DTG from sigma2 receptor (unknown origin) after 120 mins in presence of sigma1 […] (+)-SKF10047 by microbeta scintillation counting method; details: for Ki: read-out: pKi (converted); procedure, shortened: as §1
[3] = Stability in mouse liver microsomes assessed as parent compound remaining at 10 uM in presence of NADPH incubated for 60 mins at 37 degC by UPLC/MS analysis; assay type: ADME, Microsome; details: 1 h
Procedure, shortened: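 Mouse liver microsomes at 0.4 mg/mL with NADPH cofactor in phosphate buffer (0.5 M), compound at 10 μM, verapamil control. T0 sample quenched at once; others shaken 60 min at 37 °C, then stopped with 2 volumes ice-cold acetonitrile. After centrifugation, parent quantified by UPLC/MS in SRM mode. % remaining = (conc at 60 min / conc at 0 min) ×100. Duplicate runs, mean reported.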

[4] = Thermodynamic solubility in pH 7.4 PBS buffer incubated for 16 hrs by UV-absorption spectroscopy; assay type: physicochemical; details: pH 7.4, 16 h
Procedure, shortened: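 A standard curve per compound was built from UV absorbance of acetonitrile dilutions (500 to 0.9 μM, DMSO held at 0.5%) made from DMSO stock. For the sample, 1 mg compound in 1 mL PBS pH 7.4 was stirred at 500 rpm for 16 h at room temperature, then equilibrated 30 min and passed through a 0.2 μm filter. Filtrate UV absorbance was read on a plate reader and solubility extrapolated from the curve.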

Homo sapiens = species on record: Homo sapiens; assay: Selectivity for sigma1 receptor (unknown origin) over sigma2 receptor (unknown origin)
[5] = target: T1, Sigma non-opioid intracellular receptor 1; assay: Displacement of [3H]-(+)-pentazocine from recombinant human sigma1 receptor expressed in HEK293 cell membranes after 120 mins by microbeta scintillation counting method
[6] = Displacement of [3H]-DTG from sigma2 receptor in guinea pig brain membranes after 120 mins in presence of sigma1 […] (+)-SKF10047 by microbeta scintillation counting method; assay type: cell membranes, Cavia porcellus

Sigma intracellular receptor 2, sequence (Q5BJF2 whole entry): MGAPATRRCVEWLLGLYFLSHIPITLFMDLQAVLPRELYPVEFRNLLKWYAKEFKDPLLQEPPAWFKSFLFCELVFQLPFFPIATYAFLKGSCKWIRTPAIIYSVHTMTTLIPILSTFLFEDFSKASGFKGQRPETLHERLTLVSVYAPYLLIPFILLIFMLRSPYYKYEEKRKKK
T1 sequence (Q99720 whole entry): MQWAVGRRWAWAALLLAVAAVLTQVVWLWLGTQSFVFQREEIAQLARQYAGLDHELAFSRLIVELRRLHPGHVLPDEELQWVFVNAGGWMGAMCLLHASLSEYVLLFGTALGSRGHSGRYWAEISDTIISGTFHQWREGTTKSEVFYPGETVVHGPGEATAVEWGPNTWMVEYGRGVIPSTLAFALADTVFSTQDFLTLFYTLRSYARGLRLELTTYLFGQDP

SMILES	pKi [1]	Ki [2]	further results
CCCn1nc(C(=O)N(C)C)c2c1CCC(NCCc1ccc3c(c1)OCO3)C2 (stereo unspecified)	6.30	398 nM	–
NC(=O)c1ccc(-n2nc3c(c2C(=O)N2CCCCC2)CC(NCCc2ccccc2)CC3)cc1 (stereo unspecified)	6.20	–	–
O=C(c1nn(-c2ccccc2)c2c1CC(NCCc1cccc(O)c1)CC2)N1CCCCC1 (stereo unspecified)	6.70	–	–
O=C(c1c2c(nn1-c1ccc(F)cc1)CCC(NCc1ccc(F)cc1)C2)N1CCCCC1 (stereo unspecified)	–	–	Stability [3]: 25%; Therm solubility [4]: 110 µM; pKi ([2]; read-out: Ki): < 5.00; Selectivity ratio (Homo sapiens): > 500
O=C(c1nn(-c2ccccc2)c2c1CC(NCCc1ccc(C(F)(F)F)cc1)CC2)N1CCCCC1 (stereo unspecified)	6.50	–	–
O=C(c1c2c(nn1-c1ccccc1)CCC(NCc1ccc(F)cc1)C2)N1CCCCC1 (stereo unspecified)	7.50	158 nM	Stability [3]: 7%; Therm solubility [4]: 508 µM
O=C(c1nn(-c2ccccc2)c2c1CC(NCCc1ccc(F)cc1)CC2)N1CCCCC1 (stereo unspecified)	6.90	100 nM	–
CCCn1nc(C(=O)N(C)C)c2c1CCC(NCCc1ccc(C(F)(F)F)cc1)C2 (stereo unspecified)	5.60	631 nM	–
O=C(c1c2c(nn1-c1ccccc1)CCC(NCCc1ccc3c(c1)OCO3)C2)N1CCCCC1 (stereo unspecified)	7.20	31.6 nM	Stability [3]: 24%; Therm solubility [4]: 655 µM
c1ccc(OCc2cc(OC[C@@H]3CCCN3)no2)cc1	–	–	pKi [5]: 8.39; pKi [6]: 5.88
O=C(c1nn(Cc2ccccc2)c2c1CC(NCc1ccc(F)cc1)CC2)N1CCCCC1 (stereo unspecified)	6.60	–	–
O=C(c1nn(-c2ccccc2)c2c1CC(NCCc1ccc3c(c1)OCO3)CC2)N1CCCCC1 (stereo unspecified)	6.30	316 nM	–
O=C(c1c2c(nn1-c1ccccc1)CCC(NCc1ccccc1)C2)N1CCCCC1 (stereo unspecified)	7.40	126 nM	–
Cc1nc(-c2ccc(Cl)cc2)nc(OCCCN2CCCCC2)c1Cl	–	–	pKi [5]: 8.96; pKi [6]: 5.85
O=C(c1c2c(nn1-c1ccc(O)cc1)CCC(NCCc1ccccc1)C2)N1CCCCC1 (stereo unspecified)	6.50	251 nM	–
Cc1ccccc1NC(=N)Nc1ccccc1C [DITOLYLGUANIDINE]	–	–	pKi [6]: 7.55
O=C(c1c2c(nn1-c1ccccc1)CCC(NCCc1ccc(C(F)(F)F)cc1)C2)N1CCCCC1 (stereo unspecified)	6.70	–	–
O=C(c1c2c(nn1-c1ccc(F)cc1)CCC(NCCc1ccncc1)C2)N1CCCCC1 (stereo unspecified)	7.00	–	Stability [3]: 21%
CCCn1nc(C(=O)N(C)C)c2c1CCC(NCc1ccc(F)cc1)C2 (stereo unspecified)	–	2000 nM	Stability [3]: 21%; Therm solubility [4]: 1780 µM
CCCn1nc(C(=O)N2CCCCC2)c2c1CCC(NCCc1ccc(O)cc1)C2 (stereo unspecified)	–	251 nM	–
O=C(c1nn(-c2ccccc2)c2c1CC(NCc1ccccc1)CC2)N1CCCCC1 (stereo unspecified)	6.20	501 nM	Stability [3]: 0.3%; Therm solubility [4]: 1570 µM
Clc1ccc(Cn2cc(NCCN3CCOCC3)nn2)cc1Cl	–	–	pKi [6]: < 5.00
CC(C)=CCN1CC[C@]2(C)c3cc(O)ccc3C[C@H]1[C@H]2C [(+)-PENTAZOCINE]	–	–	pKi [6]: 5.81
